# In ChEMBL document CHEMBL4118190, “An SAR study of hydroxy-trifluoromethylpyrazolines as inhibitors of Orai1-mediated store operated Ca2+ entry in MDA-MB-231 breast cancer cells using a convenient Fluorescence Imaging Plate Reader assay” (Bioorg Med Chem, 2018):
# Key:
# Type in all cases: cell-based
# [1] = test system: MDA-MB-231; assay: Inhibition of endoplasmic reticulum calcium channel in human MDA-MB-231 cells assessed as reduction in endoplasmic reticulum intracellular calcium release at 100 uM pretreated for 15 mins followed by SERCA inhibitor CPA addition measured after 700 secs by PBX dye based FLIPR assay relative to control
# In short: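 Same MDA-MB-231 PBX-dye FLIPR protocol: 15 min compound pretreatment at room temperature, then BAPTA (500 µM) and CPA (10 µM) to deplete ER stores. Peak 1 height after CPA addition (ER Ca2+ release) expressed as % inhibition relative to the DMSO control. Excitation 470–495 nm, emission 515–575 nm.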
# [2] = biological target: T1, Calcium release-activated calcium channel protein 1 (Homo sapiens, UniProt Q96D31); assay: Inhibition of […] Orai1-medited store operated calcium entry in human MDA-MB-231 cells pretreated for 15 mins followed by BAPTA addition by PBX dye based FLIPR assay
# In short: (§1)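 MDA-MB-231 cells seeded 2×10^3/well and used 3 days later. Loaded 1 h at 37 °C with 2 µM PBX calcium dye, 5% signal enhancer and 500 µM probenecid in PSS, pH 7.3. Compound pretreated 15 min at room temperature. Then 500 µM BAPTA, 10 µM CPA, and 0.5 mM CaCl2 700 s after CPA. Read-out: peak 2 height as % inhibition vs DMSO. 95% CI, n = 4.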
# Target sequence in this assay (Q96D31 whole entry): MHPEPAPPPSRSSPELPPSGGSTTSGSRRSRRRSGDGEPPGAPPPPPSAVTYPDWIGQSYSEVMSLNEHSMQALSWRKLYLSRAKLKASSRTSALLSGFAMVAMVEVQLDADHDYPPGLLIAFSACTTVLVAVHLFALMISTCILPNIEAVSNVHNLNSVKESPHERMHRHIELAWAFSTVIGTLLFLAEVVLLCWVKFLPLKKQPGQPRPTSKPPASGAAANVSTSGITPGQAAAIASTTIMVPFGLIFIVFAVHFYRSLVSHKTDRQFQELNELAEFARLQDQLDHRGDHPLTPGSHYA
# [3] = biological target: T1, Calcium release-activated calcium channel protein 1; assay: Inhibition of […] Orai1-medited store operated calcium entry in human MDA-MB-231 cells at 100 uM pretreated for 15 mins followed by BAPTA addition by PBX dye based FLIPR assay relative to control; in short: as §1
# Target sequence in this assay (Q96D31 whole entry, looked up): as the sequence (Q96D31 whole entry) above
Structure (SMILES),inhibition [1],IC50 [2],inhibition [3]
COc1cccc(CC(=O)N2N=C(c3cccc(C)c3)CC2(O)C(F)(F)F)c1 (centres undefined),< 10%,32 µM,–
Cc1cccc(C2=NN(C(=O)CC3CCCCC3)C(O)(C(F)(F)F)C2)c1 (centres undefined),< 10%,–,< 10%
COc1ccc(CC(=O)N2N=C(c3cccc(C)c3)CC2(O)C(F)(F)F)cc1 (centres undefined),< 10%,33 µM,–
Cc1cccc(C2=NN(C(=O)Cc3ccccc3Cl)C(O)(C(F)(F)F)C2)c1 (centres undefined),< 10%,42 µM,–
COc1ccc(CC(=O)N2N=C(c3ccccc3C)CC2(O)C(F)(F)F)cc1 (centres undefined),< 10%,–,30%
Cc1cccc(C2=NN(C(=O)c3ccccc3)C(O)(C(F)(F)F)C2)c1 (centres undefined),< 10%,–,30%
O=C(Cc1ccccc1)N1N=C(c2cc(Cl)ccc2Cl)CC1(O)C(F)(F)F (centres undefined),< 10%,54 µM,60%
Cc1cccc(C2=NN(C(=O)COc3ccccc3)C(O)(C(F)(F)F)C2)c1 (centres undefined),< 10%,–,< 10%
O=C(Cc1ccccc1)N1N=C(c2ccc(Cl)cc2Cl)CC1(O)C(F)(F)F (centres undefined),< 10%,58 µM,60%
O=C(Cc1ccccc1)N1N=C(c2ccc(Cl)cc2)CC1(O)C(F)(F)F (centres undefined),< 10%,–,< 10%
O=C(Cc1ccccc1)N1N=C(c2cccc(F)c2F)CC1(O)C(F)(F)F (centres undefined),< 10%,55 µM,80%
Cc1cccc(C2(O)CC(C(F)(F)F)=NN2C(=O)c2ccccc2)c1 (centres undefined),< 10%,–,< 10%
COc1ccccc1CC(=O)N1N=C(c2ccccc2C)CC1(O)C(F)(F)F (centres undefined),< 10%,–,60%
O=C(Cc1ccccc1)N1N=C(c2ccccc2[N+](=O)[O-])CC1(O)C(F)(F)F (centres undefined),< 10%,–,40%
Cc1cccc(C2=NN(C(=O)Cc3cccc(Cl)c3)C(O)(C(F)(F)F)C2)c1 (centres undefined),< 10%,75 µM,–
O=C(Cc1ccccc1)N1N=C(c2cccnc2)CC1(O)C(F)(F)F (centres undefined),< 10%,–,< 10%
O=C(Cc1ccccc1)N1N=C(c2cccc(Cl)c2)CC1(O)C(F)(F)F (centres undefined),< 10%,48 µM,–
Cc1ccccc1C1=NN(C(=O)Cc2ccccc2Cl)C(O)(C(F)(F)F)C1 (centres undefined),< 10%,40 µM,–
O=C(Cc1ccccc1)N1N=C(c2ccccc2F)CC1(O)C(F)(F)F (centres undefined),< 10%,–,30%
Cc1ccccc1C1=NN(C(=O)c2ccccc2)C(O)(C(F)(F)F)C1 (centres undefined),< 10%,–,20%

Structure (SMILES),inhibition [1],IC50 [2],inhibition [3]
COc1cccc(CC(=O)N2N=C(c3ccccc3C)CC2(O)C(F)(F)F)c1 (centres undefined),< 10%,–,60%
Cc1ccccc1C1=NN(C(=O)COc2ccccc2)C(O)(C(F)(F)F)C1 (centres undefined),< 20%,105 µM,–
Cc1cccc(CC(=O)N2N=C(c3cccc(C)c3)CC2(O)C(F)(F)F)c1 (centres undefined),< 10%,45 µM,–
CC(=O)Nc1ccc(C2=NN(C(=O)Cc3ccccc3)C(O)(C(F)(F)F)C2)cc1 (centres undefined),< 10%,–,< 10%
O=C(Cc1ccccc1)N1N=C(c2c(F)cccc2F)CC1(O)C(F)(F)F (centres undefined),< 10%,–,< 10%
Cc1cccc(C2=NN(C(=O)Cc3ccc(Cl)cc3)C(O)(C(F)(F)F)C2)c1 (centres undefined),< 10%,60 µM,–
O=C(Cc1ccccc1)N1N=C(c2ccccc2)CC1(O)C(F)(F)F (centres undefined),< 10%,–,< 10%
O=C(Cc1ccccc1)N1N=C(c2cccc(OC(F)(F)F)c2)CC1(O)C(F)(F)F (centres undefined),< 10%,–,50%
O=C(Cc1ccccc1)N1N=C(c2ccccc2Br)CC1(O)C(F)(F)F (centres undefined),< 10%,30 µM,–
N#Cc1ccc(C2=NN(C(=O)Cc3ccccc3)C(O)(C(F)(F)F)C2)cc1 (centres undefined),< 10%,–,< 10%
Cc1ccccc1C1(O)CC(C(F)(F)F)=NN1C(=O)CC1CCCCC1 (centres undefined),< 10%,–,20%
Cc1ccccc1CC(=O)N1N=C(c2ccccc2C)CC1(O)C(F)(F)F (centres undefined),< 10%,–,20%
Cc1cccc(CC(=O)N2N=C(c3ccccc3C)CC2(O)C(F)(F)F)c1 (centres undefined),< 10%,42 µM,–
COc1ccccc1CC(=O)N1N=C(c2cccc(C)c2)CC1(O)C(F)(F)F (centres undefined),< 10%,–,50%
O=C(Cc1ccccc1)N1N=C(c2cccc(C(F)(F)F)c2)CC1(O)C(F)(F)F (centres undefined),< 10%,29 µM,–
Cc1ccc(CC(=O)N2N=C(c3cccc(C)c3)CC2(O)C(F)(F)F)cc1 (centres undefined),< 10%,42 µM,–
Cc1cccc(C2=NN(C(=O)Cc3ccccc3)C(O)(C(F)(F)F)C2)c1 (centres undefined),< 10%,36 µM,–
Cc1ccccc1C1=NN(C(=O)CC2CCCCC2)C(O)(C(F)(F)F)C1 (centres undefined),< 10%,–,< 10%
O=C(Cc1ccccc1)N1N=C(c2cccc(OCCN3CCOCC3)c2)CC1(O)C(F)(F)F (centres undefined),50%,–,50%
O=C(Cc1ccccc1)N1N=C(c2ccc(F)cc2)CC1(O)C(F)(F)F (centres undefined),< 10%,–,< 10%

Structure (SMILES),inhibition [1],IC50 [2],inhibition [3]
O=C(Cc1ccccc1)N1N=C(c2ccccc2Cl)CC1(O)C(F)(F)F (centres undefined),50%,33 µM,–
Cc1ccccc1C1=NN(C(=O)Cc2cccc(Cl)c2)C(O)(C(F)(F)F)C1 (centres undefined),< 10%,79 µM,–
O=C(Cc1ccccc1)N1N=C(c2ccc([N+](=O)[O-])cc2)CC1(O)C(F)(F)F (centres undefined),< 10%,–,< 10%
COc1ccc(C2=NN(C(=O)Cc3ccccc3)C(O)(C(F)(F)F)C2)cc1 (centres undefined),< 10%,–,< 10%
Cc1ccc(C2=NN(C(=O)Cc3ccccc3)C(O)(C(F)(F)F)C2)cc1 (centres undefined),< 10%,–,< 10%
O=C(Cc1ccccc1)N1N=C(c2cccc([N+](=O)[O-])c2)CC1(O)C(F)(F)F (centres undefined),< 10%,89 µM,–
O=C(Cc1ccccc1)N1N=C(c2ccccn2)CC1(O)C(F)(F)F (centres undefined),< 10%,–,20%
O=C(Cc1ccccc1)N1N=C(c2cccc(Br)c2)CC1(O)C(F)(F)F (centres undefined),< 10%,47 µM,–
O=C(Cc1ccccc1)N1N=C(c2ccc(OC(F)(F)F)cc2)CC1(O)C(F)(F)F (centres undefined),< 10%,–,< 10%
Cc1ccccc1C1=NN(C(=O)Cc2ccc(Cl)cc2)C(O)(C(F)(F)F)C1 (centres undefined),< 10%,47 µM,–
Cc1ccc(CC(=O)N2N=C(c3ccccc3C)CC2(O)C(F)(F)F)cc1 (centres undefined),< 10%,55 µM,–
COc1cccc(OC)c1C1=NN(C(=O)Cc2ccccc2)C(O)(C(F)(F)F)C1 (centres undefined),< 10%,–,< 10%
Cc1cccc(C2=NN(C(=O)Cc3ccccc3C)C(O)(C(F)(F)F)C2)c1 (centres undefined),< 10%,–,< 10%
O=C(Cc1ccccc1)N1N=C(c2ccc(Br)cc2)CC1(O)C(F)(F)F (centres undefined),< 10%,–,< 10%
COc1ccccc1C1=NN(C(=O)Cc2ccccc2)C(O)(C(F)(F)F)C1 (centres undefined),< 10%,–,25%
O=C(Cc1ccccc1)N1N=C(C(F)(F)F)CC1(O)c1ccccc1[N+](=O)[O-] (centres undefined),20%,–,30%
N#Cc1cccc(C2=NN(C(=O)Cc3ccccc3)C(O)(C(F)(F)F)C2)c1 (centres undefined),< 10%,–,< 10%
O=C(Cc1ccccc1)N1N=C(c2ccccc2OC(F)(F)F)CC1(O)C(F)(F)F (centres undefined),< 10%,–,< 10%
